Legend:
[1] = species: Rattus norvegicus; test: Fluid concentration in kidney tissue was determined in rats at 2 hr; format: functional
Outline: (§1)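 Rats were gavaged at 20 mg/kg and tissues sampled 0.5–6 h after dosing. Drug was assayed microbiologically with Micrococcus luteus seeded in Antibiotic Media 1. Zone sizes were read against each compound's own standard curve. Values are the mean of three rats per time point, in μg/g.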

[2] = species: Rattus norvegicus; test: Fluid concentration in urine was determined in rats at 2 hr; format: functional
Outline: (§2)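 Rats dosed by gavage at 20 mg/kg; lung, liver, kidney, urine and serum sampled at 0.5, 1, 2, 4 and 6 h after dosing. Antibiotic measured by microbiological assay with Micrococcus luteus seeded in Antibiotic Medium 1. Zone sizes were read against the standard curve for the same compound. Each value is the average of three rats per time point.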

[3] = species: Rattus norvegicus; test: Fluid concentration in urine was determined in rats at 4 hr; format: functional; outline: as §2
[4] = species: Rattus norvegicus
[5] = species: Rattus norvegicus; test: Fluid concentration in kidney tissue was determined in rats at 1 h; format: functional; outline: as §1
[6] = species: Rattus norvegicus; test: Fluid concentration in serum tissue was determined in rats at 4 h; format: functional; outline: as §2
[7] = tested on: Mus musculus; test: Plasma concentration in mice was determined by oral administration, 20 mg/kg at 5 min; format: functional, organism-based; design: dose 20 mg/kg
Outline: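 Mice given 20 mg/kg orally or subcutaneously; peripheral plasma sampled at 5, 20 and 40 min and at 1, 2 and 4 h after dosing. Microbiological assay used Micrococcus luteus seeded in Antibiotic Medium 1, with zone sizes converted by the compound's own standard curve. Each value is the average of five mice per time point.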

[8] = tested on: Rattus norvegicus; test: Plasma concentration in rats was determined by subcutaneous administration, 20 mg/kg at 40 min; format: functional, organism-based; design: dose 20 mg/kg
Outline: (§3)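 Peripheral plasma antibiotic levels in rats given 20 mg/kg orally or subcutaneously. Plasma was sampled at timed points after dosing. Levels were measured by microbiological agar assay with Micrococcus luteus seeded in Antibiotic Media 1, reading zone sizes, and were calculated from a standard curve for the appropriate compound. Each value is the average of three rats per time point, in μg/mL.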

[9] = tested on: Rattus norvegicus; test: Plasma concentration in rats was determined by subcutaneous administration, 20 mg/kg at 8 h; format: functional, organism-based; design: dose 20 mg/kg; outline: as §3

Compound: CC[C@H]1OC(=O)[C@H](C)[C@@H](O[C@H]2C[C@@](C)(OC)[C@@H](O)[C@H](C)O2)[C@H](C)[C@@H](O[C@@H]2O[C@H](C)C[C@H](N(C)C)[C@H]2O)[C@](C)(O)C[C@@H](C)C(=O)[C@H](C)[C@@H](O)[C@]1(C)O [ERYTHROMYCIN]
- Activity [1]: 0 µg/mL
- Activity [2]: 2.5 µg/mL
- Activity [3]: 8.8 µg/mL

Compound: CCCN[C@@H]1[C@H](C)[C@@H](O)[C@](C)(O)[C@@H](CC)OC(=O)[C@H](C)[C@@H](OC2CC(C)(OC)C(O)C(C)O2)[C@H](C)[C@@H](OC2OC(C)CC(N(C)C)C2O)[C@](C)(O)C[C@H]1C (some centres undefined)
- Plasma concentration [4]: 0.08 µg/mL
- Activity [5]: 0.31 µg/mL
- Activity [6]: 0.12 µg/mL
- Plasma concentration [7]: 0 µg/mL
- Plasma concentration [8]: 0.14 µg/mL
- Plasma concentration [9]: 0.24 µg/mL

Reference: ChEMBL document CHEMBL1125014, “Synthesis and structure-activity relationships of new 9-N-alkyl derivatives of 9(S)-erythromycylamine” (1990)
